Each block holds one molecule with its values, some of them ahead of it.
What was measured:
[1] = biological target: Histone deacetylase (HDAC1 and HDAC2) (Homo sapiens, UniProt Q13547+Q92769); test: Inhibition of HDAC1/2 in human HeLa cell nuclear extract using COLOR DE LYS as substrate pretreated for 5 mins followed by substrate addition measured after 30 mins by UV-absorption method; format: cell-based
[2] = Inhibition of Class 2a histone deacetylase in human K562 cells using Boc-Lys-(epsilon-trifluoromethylacetyl)-AMC as substrate preincubated with compound for 3 hrs followed by substrate addition measured after 3 hrs by fluorometric analysis; format: cell-based
K562 [3] = test: Induction of apoptosis in human K562 cells assessed as late apoptotic cells at 1 uM after 24 hrs by Annexin V-FITC/propidium iodide staining-based flow cytometry (reference value: 2.83%); format: functional
Histone deacetylase 1 = Histone deacetylase 1 (Homo sapiens, UniProt Q13547); test: Inhibition of HDAC1 (unknown origin) using substrate after 30 mins by fluorometric analysis
Chain of Histone deacetylase 1 (Q13547 whole entry): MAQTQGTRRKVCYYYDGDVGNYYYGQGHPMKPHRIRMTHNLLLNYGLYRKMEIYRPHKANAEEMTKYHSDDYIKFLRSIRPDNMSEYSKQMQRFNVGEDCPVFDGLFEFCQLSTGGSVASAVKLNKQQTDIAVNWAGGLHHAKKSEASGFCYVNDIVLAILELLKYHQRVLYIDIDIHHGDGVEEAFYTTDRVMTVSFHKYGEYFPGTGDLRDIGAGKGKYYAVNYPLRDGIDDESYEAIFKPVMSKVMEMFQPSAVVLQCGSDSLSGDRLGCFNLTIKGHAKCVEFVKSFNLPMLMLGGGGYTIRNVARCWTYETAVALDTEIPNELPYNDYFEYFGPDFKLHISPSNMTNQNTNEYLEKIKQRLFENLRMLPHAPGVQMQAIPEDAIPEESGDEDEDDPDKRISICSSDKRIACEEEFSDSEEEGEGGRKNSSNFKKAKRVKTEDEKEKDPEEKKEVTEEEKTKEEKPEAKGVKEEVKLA

K562 [4] = test: Induction of apoptosis in human K562 cells after 24 hrs by Annexin V-FITC/propidium iodide staining-based flow cytometric method; format: functional, cell-based
[5] = Inhibition of Class 1 histone deacetylase in human K562 cells using Boc-Lys (acetyl)-AMC as substrate preincubated with compound for 3 hrs followed by substrate addition measured after 3 hrs by fluorometric analysis; format: cell-based
K562 [6] = test: Induction of apoptosis in human K562 cells assessed as viable cells at 1 uM after 24 hrs by Annexin V-FITC/propidium iodide staining-based flow cytometry (reference value: 92.4%); format: functional; details: Homo sapiens, K562, 24 h; read-out: Activity
K562 [7] = test: Induction of apoptosis in human K562 cells assessed as necrotic cells at 1 uM after 24 hrs by Annexin V-FITC/propidium iodide staining-based flow cytometry (reference value: 0.035%); format: functional
K562 [8] = test: Antiproliferative activity against human K562 cells after 48 hrs by MTT assay; format: functional, cell-based; details: K562, 48 h
K562 [9] = test: Induction of apoptosis in human K562 cells assessed as late apoptotic cells at 2 uM after 24 hrs by Annexin V-FITC/propidium iodide staining-based flow cytometry (reference value: 2.83%); format: functional
K562 [10] = test: Potency index, ratio of vorinostat IC50 to compound IC50 for human K562 cells; format: functional
Procedure, shortened: (§1)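 Cells were grown in RPMI1640 with 10% FBS at 37°C and 5% CO2, seeded at 4000–5000 cells/well for 8 h, then exposed to a compound concentration series for 48 h. MTT (0.5%) was added for 4 h and formazan dissolved in DMSO. A570 was read and IC50 derived from inhibition ratios.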

K562 [11] = test: Induction of apoptosis in human K562 cells assessed as early apoptotic cells at 1 uM after 24 hrs by Annexin V-FITC/propidium iodide staining-based flow cytometry (reference value: 4.78%); format: functional
K562 [12] = test: Induction of apoptosis in human K562 cells assessed as early apoptotic cells at 2 uM after 24 hrs by Annexin V-FITC/propidium iodide staining-based flow cytometry (reference value: 4.78%); format: functional
HEL = test: Antiproliferative activity against human HEL cells after 48 hrs by MTT assay; format: functional, cell-based
HeLa = test: Antiproliferative activity against human HeLa cells after 48 hrs by MTT assay; format: functional, cell-based
Procedure, shortened: (§2)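 Cells grown in RPMI1640 with 10% FBS at 37°C, 5% CO2. Seeded at 4000–5000 cells/well for 8 h, then exposed to a range of compound concentrations for 48 h. 0.5% MTT solution added for 4 h, formazan dissolved in DMSO, absorbance read at 570 nm. IC50 derived from inhibition ratios, given as mean ± standard deviation of two or three separate determinations.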

[13] = biological target: T1, Protein deacetylase HDAC6 (Homo sapiens, UniProt Q9UBN7); test: Inhibition of HDAC6 (unknown origin) using substrate after 30 mins by fluorometric analysis
T1 sequence (Q9UBN7 whole entry): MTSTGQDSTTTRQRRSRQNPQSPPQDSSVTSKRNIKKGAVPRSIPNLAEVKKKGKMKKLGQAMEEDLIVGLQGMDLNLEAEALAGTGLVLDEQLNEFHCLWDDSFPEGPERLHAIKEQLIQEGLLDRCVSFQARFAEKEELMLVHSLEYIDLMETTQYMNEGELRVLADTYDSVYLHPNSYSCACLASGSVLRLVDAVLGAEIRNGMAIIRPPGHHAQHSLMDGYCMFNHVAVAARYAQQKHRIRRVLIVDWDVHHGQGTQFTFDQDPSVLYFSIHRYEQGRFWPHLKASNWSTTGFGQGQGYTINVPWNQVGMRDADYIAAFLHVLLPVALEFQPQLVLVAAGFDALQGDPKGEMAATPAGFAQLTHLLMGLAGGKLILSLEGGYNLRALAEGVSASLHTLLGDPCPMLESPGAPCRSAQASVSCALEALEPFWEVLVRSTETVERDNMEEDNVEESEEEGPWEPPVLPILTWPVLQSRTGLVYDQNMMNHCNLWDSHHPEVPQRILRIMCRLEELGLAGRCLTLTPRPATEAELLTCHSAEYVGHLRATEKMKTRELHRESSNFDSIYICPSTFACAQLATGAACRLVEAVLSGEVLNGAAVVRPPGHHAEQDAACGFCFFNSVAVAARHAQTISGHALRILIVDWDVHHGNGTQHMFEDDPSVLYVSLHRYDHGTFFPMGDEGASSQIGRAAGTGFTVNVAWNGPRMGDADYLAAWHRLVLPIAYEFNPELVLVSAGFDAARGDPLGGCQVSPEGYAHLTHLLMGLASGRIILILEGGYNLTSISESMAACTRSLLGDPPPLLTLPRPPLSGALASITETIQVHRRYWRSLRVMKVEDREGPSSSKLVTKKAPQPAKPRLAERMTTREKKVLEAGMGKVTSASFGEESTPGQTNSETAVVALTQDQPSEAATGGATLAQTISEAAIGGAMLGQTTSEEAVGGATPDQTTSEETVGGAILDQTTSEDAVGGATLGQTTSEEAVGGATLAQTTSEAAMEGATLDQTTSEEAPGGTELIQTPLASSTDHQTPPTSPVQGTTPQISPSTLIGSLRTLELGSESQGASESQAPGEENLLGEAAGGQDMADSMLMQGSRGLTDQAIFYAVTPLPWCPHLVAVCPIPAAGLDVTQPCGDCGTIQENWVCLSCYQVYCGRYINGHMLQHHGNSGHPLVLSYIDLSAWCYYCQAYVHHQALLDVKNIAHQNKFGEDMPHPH

Histone deacetylase 8 = biological target: T2, Histone deacetylase 8 (Homo sapiens, UniProt Q9BY41); test: Inhibition of HDAC8 (unknown origin) using substrate after 30 mins by fluorometric analysis
T2 sequence (Q9BY41 whole entry): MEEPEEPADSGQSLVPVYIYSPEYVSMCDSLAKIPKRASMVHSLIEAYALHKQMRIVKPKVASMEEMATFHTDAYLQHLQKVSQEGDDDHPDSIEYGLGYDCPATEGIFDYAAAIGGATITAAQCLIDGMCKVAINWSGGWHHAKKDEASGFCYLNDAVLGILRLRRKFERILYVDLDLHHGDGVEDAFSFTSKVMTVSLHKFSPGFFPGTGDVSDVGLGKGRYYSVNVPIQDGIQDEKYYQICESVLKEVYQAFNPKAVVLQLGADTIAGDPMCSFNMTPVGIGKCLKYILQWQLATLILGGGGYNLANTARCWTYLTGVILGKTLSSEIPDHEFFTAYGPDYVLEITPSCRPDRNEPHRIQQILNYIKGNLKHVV

PC-3 [14] = test: Antiproliferative activity against human PC3 cells after 48 hrs by MTT assay; format: functional, cell-based; details: PC-3, 48 h; procedure, shortened: as §2
MOLT-4 = test: Antiproliferative activity against human MOLT4 cells after 48 hrs by MTT assay; format: functional, cell-based; details: MOLT-4, 48 h
K562 [15] = test: Induction of apoptosis in human K562 cells assessed as necrotic cells at 2 uM after 24 hrs by Annexin V-FITC/propidium iodide staining-based flow cytometry (reference value: 0.035%); format: functional
K562 [16] = test: Induction of apoptosis in human K562 cells assessed as viable cells at 2 uM after 24 hrs by Annexin V-FITC/propidium iodide staining-based flow cytometry (reference value: 92.4%); format: functional; details: Homo sapiens, K562, 24 h; read-out: Activity
PC-3 [17] = test: Potency index, ratio of vorinostat IC50 to compound IC50 for human PC3 cells; format: functional; procedure, shortened: as §1

IC50 [1]: > 1000 nM
SMILES: COc1ccc2nc(CN(Cc3ccccc3)Cc3ccc(/C=C/C(=O)NO)cc3)ccc2c1

IC50 [2]: 5210 nM
IC50 (Histone deacetylase 1): 72.5 nM
IC50 [5]: 108 nM
IC50 (K562 [8]): 510 nM
IC50 [1]: 138 nM
IC50 (HeLa): 2200 nM
IC50 [13]: 49.5 nM
IC50 (Histone deacetylase 8): 442 nM
IC50 (PC-3 [14]): 3080 nM
IC50 (MOLT-4): 240 nM
SMILES: O=C(/C=C/c1ccc(CNCc2ccc3ccccc3n2)cc1)NO
Activity (K562 [3]): 1.95%
Activity (K562 [4]): Dose-dependent effect
viability at 1 µM (K562 [6]): 63.4%
Activity (K562 [7]): 0.121%
Activity (K562 [9]): 2.16%
Ratio IC50 (K562 [10]): 3 - 5
Activity (K562 [11]): 34.5%
Activity (K562 [12]): 58.2%
IC50 (HEL): 150 nM
Activity (K562 [15]): 0.072%
viability at 2 µM (K562 [16]): 39.6%
Ratio IC50 (PC-3 [17]): 3 - 5

IC50 [2]: 4210 nM
IC50 (Histone deacetylase 1): 95 nM
IC50 [5]: 64 nM
IC50 (K562 [8]): 360 nM
IC50 [1]: 275 nM
IC50 (HeLa): 1820 nM
IC50 [13]: 36.5 nM
IC50 (Histone deacetylase 8): 911 nM
IC50 (PC-3 [14]): 2920 nM
IC50 (MOLT-4): 160 nM
SMILES: O=C(/C=C/c1ccc(CNCc2ccc3cccc(Cl)c3n2)cc1)NO
Activity (K562 [3]): 3.75%
Activity (K562 [4]): Dose-dependent effect
viability at 1 µM (K562 [6]): 57.9%
Activity (K562 [7]): 0.145%
Activity (K562 [9]): 2.96%
Ratio IC50 (K562 [10]): 3 - 5
Activity (K562 [11]): 38.2%
Activity (K562 [12]): 56.2%
IC50 (HEL): 110 nM
Activity (K562 [15]): 0.174%
viability at 2 µM (K562 [16]): 40.7%
Ratio IC50 (PC-3 [17]): 3 - 5

IC50 [1]: 560 nM
SMILES: COc1ccc2nc(CN(C(=O)Cc3ccc(/C=C/C(=O)NO)cc3)c3ccccc3)ccc2c1

IC50 [1]: > 1000 nM
SMILES: COc1ccc2nc(CNCc3ccc(C(=O)NO)cc3)ccc2c1

IC50 [1]: > 1000 nM
SMILES: O=C(/C=C/c1ccc(C(=O)N(Cc2ccc3ccccc3n2)c2ccccc2)cc1)NO

IC50 [1]: > 1000 nM
SMILES: O=C(/C=C/c1ccc(C(=O)N(Cc2ccc3cc(Br)ccc3n2)c2ccccc2)cc1)NO

IC50 [1]: 559 nM
SMILES: O=C(/C=C/c1cccc(CNCc2ccc3cc(Br)ccc3n2)c1)NO

IC50 [1]: > 1000 nM
SMILES: CCCCCCN(Cc1ccc(/C=C/C(=O)NO)cc1)Cc1ccc2cc(Br)ccc2n1

IC50 (K562 [8]): 690 nM
IC50 [1]: 236 nM
IC50 (HeLa): 2680 nM
IC50 (PC-3 [14]): 3700 nM
IC50 (MOLT-4): 230 nM
SMILES: COc1ccc2nc(CNCc3ccc(/C=C/C(=O)NO)cc3)ccc2c1
IC50 (HEL): 130 nM

IC50 [1]: > 1000 nM
SMILES: COc1ccc(N(Cc2ccc3cccc(Cl)c3n2)C(=O)c2ccc(/C=C/C(=O)NO)cc2)cc1

IC50 [1]: 720 nM
SMILES: O=C(/C=C/c1ccc(CC(=O)N(Cc2ccc3ccccc3n2)c2ccccc2)cc1)NO

IC50 [1]: 375 nM
SMILES: O=C(/C=C/c1ccc(CNCc2ccc3cc(Br)ccc3n2)cc1)NO

IC50 [1]: 724 nM
SMILES: COc1cccc2ccc(CN(C(=O)c3ccc(/C=C/C(=O)NO)cc3)c3ccccc3)nc12

IC50 [1]: > 1000 nM
SMILES: O=C(NO)c1ccc(CNCc2ccc3cc(Br)ccc3n2)cc1
